This note sets out measurements from ChEMBL document CHEMBL1138520, “Molecular and conformational determinants of pituitary adenylate cyclase-activating polypeptide (PACAP) for activation of the PAC1 receptor” (J Med Chem, 2009).

The target of assay [1] is T1, Pituitary adenylate cyclase-activating polypeptide type I receptor (Homo sapiens, UniProt P41586). Description: Displacement of [125I]Ac-PACAP27 from human recombinant PAC1 receptor expressed in CHO cells by gamma- counter. The class given is cell-based. A general note: In a radioligand displacement assay an active substance lowers the binding of a labelled ligand.
Target sequence in this assay (P41586 whole entry): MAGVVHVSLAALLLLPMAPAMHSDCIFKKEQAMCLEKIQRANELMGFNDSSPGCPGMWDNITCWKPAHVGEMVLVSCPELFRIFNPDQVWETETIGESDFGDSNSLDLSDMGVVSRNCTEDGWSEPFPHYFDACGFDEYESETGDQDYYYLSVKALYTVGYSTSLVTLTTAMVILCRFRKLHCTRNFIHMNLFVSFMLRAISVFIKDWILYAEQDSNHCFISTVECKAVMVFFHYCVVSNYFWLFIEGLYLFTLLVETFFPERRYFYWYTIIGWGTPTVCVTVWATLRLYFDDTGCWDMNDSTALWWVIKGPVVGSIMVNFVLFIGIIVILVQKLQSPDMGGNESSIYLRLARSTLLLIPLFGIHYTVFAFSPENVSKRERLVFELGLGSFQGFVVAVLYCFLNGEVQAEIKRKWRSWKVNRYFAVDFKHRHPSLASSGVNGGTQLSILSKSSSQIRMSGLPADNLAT

Assay [2] deals with T1, Pituitary adenylate cyclase-activating polypeptide type I receptor. The assay is described as follows: Agonist activity at human recombinant PAC1 receptor expressed in CHO cells assessed as PACAP38-induced calcium mobilization by FLIPR assay relative to PACAP38. Format: functional, cell-based. In a few lines:
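CHO cells stably expressing recombinant human PAC1, plated 24 h before assay, loaded with fluo-4 AM for 60 min at 37 °C in the dark, then rinsed into HBSS for 15 min at 37 °C. Peptide was added 18 s into a 150 s read (ex 480/em 525 nm), at final concentrations of 1 × 10-12 to 1 × 10^-5 M. Response was normalised to 1 × 10^-5 M PACAP38 on each plate. EC50 and efficacy came from nonlinear regression; 4-10 independent assays in duplicate.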
(A change in cytosolic calcium serves as a functional read-out for many receptors and channels.)
Target sequence in this assay (P41586 21-468 limits assumed): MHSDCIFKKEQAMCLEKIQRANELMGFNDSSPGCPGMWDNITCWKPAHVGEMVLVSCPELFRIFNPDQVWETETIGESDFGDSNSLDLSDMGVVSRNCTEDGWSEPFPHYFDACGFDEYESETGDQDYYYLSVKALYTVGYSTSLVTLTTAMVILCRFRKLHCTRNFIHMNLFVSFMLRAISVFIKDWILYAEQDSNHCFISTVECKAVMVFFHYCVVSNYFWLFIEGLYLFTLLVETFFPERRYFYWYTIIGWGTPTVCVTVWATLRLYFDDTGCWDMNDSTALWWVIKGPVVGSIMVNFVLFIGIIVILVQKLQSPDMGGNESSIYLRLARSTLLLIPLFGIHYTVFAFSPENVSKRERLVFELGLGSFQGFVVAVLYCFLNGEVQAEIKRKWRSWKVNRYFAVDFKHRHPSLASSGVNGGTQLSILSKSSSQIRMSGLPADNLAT

The target is the same in assay [3]. Description: Agonist activity at human recombinant PAC1 receptor expressed in CHO cells assessed as PACAP38-induced calcium mobilization by FLIPR assay. The class given is functional, cell-based. In a few lines: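 CHO cells stably expressing recombinant human PAC1, plated 24 h before assay, loaded with fluo-4 AM for 60 min at 37 °C in the dark, then rinsed into HBSS for 15 min at 37 °C. EC50 and efficacy came from nonlinear regression; 4-10 independent assays in duplicate.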
Target sequence in this assay (P41586 whole entry): as the sequence (P41586 whole entry) above

Molecules are shown by their SMILES. Where a SMILES comes first, the peptide text is derived from it.

For orientation: IC50 means the point on the concentration scale where inhibition reaches its midpoint. For orientation: Emax means the size of the effect at its maximum, as opposed to the concentration needed. As a reminder, the EC50 is the concentration giving half of the maximal effect. Turning to `CC[C@H](C)[C@H](NC(=O)CNC(=O)[C@H](CC(=O)O)NC(=O)[C@H](CO)NC(=O)[C@@H](N)Cc1cnc[nH]1)C(=O)N[C@@H](Cc1ccccc1)C(=O)N[C@@H](C)C(=O)N[C@@H](CC(=O)O)C(=O)N[C@@H](CO)C(=O)N[C@@H](Cc1ccc(O)cc1)C(=O)N[C@@H](CO)C(=O)N[C@@H](CCCNC(=N)N)C(=O)N[C@@H](Cc1ccc(O)cc1)C(=O)N[C@@H](CCCNC(=N)N)C(=O)N[C@@H](CCCCN)C(=O)N[C@@H](CCC(N)=O)C(=O)N[C@@H](CCSC)C(=O)N[C@@H](C)C(=O)N[C@H](C(=O)N[C@@H](CCCCN)C(=O)N[C@@H](CCCCN)C(=O)N[C@@H](Cc1ccc(O)cc1)C(=O)N[C@@H](CC(C)C)C(=O)N[C@@H](C)C(=O)N[C@@H](C)C(=O)N[C@H](C(=O)N[C@@H](CC(C)C)C(=O)NCC(=O)N[C@@H](CCCCN)C(=O)N[C@@H](CCCNC(=N)N)C(=O)N[C@@H](Cc1ccc(O)cc1)C(=O)N[C@@H](CCCCN)C(=O)N[C@@H](CCC(N)=O)C(=O)N[C@@H](CCCNC(=N)N)C(=O)N[C@H](C(=O)N[C@@H](CCCCN)C(=O)N[C@@H](CC(N)=O)C(=O)N[C@@H](CCCCN)C(N)=O)C(C)C)C(C)C)C(C)C` (H-HSDGIFADSYSRYRKQMAVKKYLAAVLGKRYKQRVKNK-NH2), the IC50 in assay [1] came to 4 nM. Besides, the Emax in assay [2] was determined as 101%. In addition, the EC50 in assay [3] is 0.8 nM.
The matching figures for `CC[C@H](C)[C@H](NC(=O)CNC(=O)[C@H](CC(=O)O)NC(=O)[C@H](CO)NC(=O)[C@@H](N)Cc1cnc[nH]1)C(=O)N[C@@H](Cc1ccc(-c2ccccc2)cc1)C(=O)N[C@H](C(=O)N[C@@H](CC(=O)O)C(=O)N[C@@H](CO)C(=O)N[C@@H](Cc1ccc(O)cc1)C(=O)N[C@@H](CO)C(=O)N[C@@H](CCCNC(=N)N)C(=O)N[C@@H](Cc1ccc(O)cc1)C(=O)N[C@@H](CCCNC(=N)N)C(=O)N[C@@H](CCCCN)C(=O)N[C@@H](CCC(N)=O)C(=O)N[C@@H](CCSC)C(=O)N[C@@H](C)C(=O)N[C@H](C(=O)N[C@@H](CCCCN)C(=O)N[C@@H](CCCCN)C(=O)N[C@@H](Cc1ccc(O)cc1)C(=O)N[C@@H](CC(C)C)C(=O)N[C@@H](C)C(=O)N[C@@H](C)C(=O)N[C@H](C(=O)N[C@@H](CC(C)C)C(N)=O)C(C)C)C(C)C)[C@@H](C)O`: 4.5 nM, 104% and 1 nM.
The matching figures for `CC[C@H](C)[C@H](NC(=O)CNC(=O)[C@H](CC(=O)O)NC(=O)[C@H](C)NC(=O)[C@@H](N)Cc1cnc[nH]1)C(=O)N[C@@H](Cc1ccccc1)C(=O)N[C@H](C(=O)N[C@@H](CC(=O)O)C(=O)N[C@@H](CO)C(=O)N[C@@H](Cc1ccc(O)cc1)C(=O)N[C@@H](CO)C(=O)N[C@@H](CCCNC(=N)N)C(=O)N[C@@H](Cc1ccc(O)cc1)C(=O)N[C@@H](CCCNC(=N)N)C(=O)N[C@@H](CCCCN)C(=O)N[C@@H](CCC(N)=O)C(=O)N[C@@H](CCSC)C(=O)N[C@@H](C)C(=O)N[C@H](C(=O)N[C@@H](CCCCN)C(=O)N[C@@H](CCCCN)C(=O)N[C@@H](Cc1ccc(O)cc1)C(=O)N[C@@H](CC(C)C)C(=O)N[C@@H](C)C(=O)N[C@@H](C)C(=O)N[C@H](C(=O)N[C@@H](CC(C)C)C(=O)NCC(=O)N[C@@H](CCCCN)C(=O)N[C@@H](CCCNC(=N)N)C(=O)N[C@@H](Cc1ccc(O)cc1)C(=O)N[C@@H](CCCCN)C(=O)N[C@@H](CCC(N)=O)C(=O)N[C@@H](CCCNC(=N)N)C(=O)N[C@H](C(=O)N[C@@H](CCCCN)C(=O)N[C@@H](CC(N)=O)C(=O)N[C@@H](CCCCN)C(N)=O)C(C)C)C(C)C)C(C)C)[C@@H](C)O` (H-HADGIFTDSYSRYRKQMAVKKYLAAVLGKRYKQRVKNK-NH2): 7.9 nM, 105% and 5.1 nM.
The matching figures for `CSCC[C@H](NC(=O)[C@H](CCC(N)=O)NC(=O)[C@H](CCCCN)NC(=O)[C@H](CCCNC(=N)N)NC(=O)[C@H](Cc1ccc(O)cc1)NC(=O)[C@H](CCCNC(=N)N)NC(=O)[C@H](CO)NC(=O)[C@H](Cc1ccc(O)cc1)NC(=O)[C@H](CO)NC(=O)[C@H](CC(=O)O)NC(=O)[C@@H](NC(=O)[C@H](Cc1ccccc1)NC(=O)[C@H](C)NC(=O)CNC(=O)[C@H](CC(=O)O)NC(=O)[C@H](CO)NC(=O)[C@@H](N)Cc1cnc[nH]1)[C@@H](C)O)C(=O)N[C@@H](C)C(=O)N[C@H](C(=O)N[C@@H](CCCCN)C(=O)N[C@@H](CCCCN)C(=O)N[C@@H](Cc1ccc(O)cc1)C(=O)N[C@@H](CC(C)C)C(=O)N[C@@H](C)C(=O)N[C@@H](C)C(=O)N[C@H](C(=O)N[C@@H](CC(C)C)C(N)=O)C(C)C)C(C)C`: 60.7 nM, 99.2% and 39.8 nM.
With `CC[C@H](C)[C@H](NC(=O)CNC(=O)[C@H](CCCC(=O)O)NC(=O)[C@H](CO)NC(=O)[C@@H](N)Cc1cnc[nH]1)C(=O)N[C@@H](Cc1ccccc1)C(=O)N[C@H](C(=O)N[C@@H](CC(=O)O)C(=O)N[C@@H](CO)C(=O)N[C@@H](Cc1ccc(O)cc1)C(=O)N[C@@H](CO)C(=O)N[C@@H](CCCNC(=N)N)C(=O)N[C@@H](Cc1ccc(O)cc1)C(=O)N[C@@H](CCCNC(=N)N)C(=O)N[C@@H](CCCCN)C(=O)N[C@@H](CCC(N)=O)C(=O)N[C@@H](CCSC)C(=O)N[C@@H](C)C(=O)N[C@H](C(=O)N[C@@H](CCCCN)C(=O)N[C@@H](CCCCN)C(=O)N[C@@H](Cc1ccc(O)cc1)C(=O)N[C@@H](CC(C)C)C(=O)N[C@@H](C)C(=O)N[C@@H](C)C(=O)N[C@H](C(=O)N[C@@H](CC(C)C)C(N)=O)C(C)C)C(C)C)[C@@H](C)O`, the IC50 in assay [1] is 818 nM. In addition, in assay [2], the Emax was 29.3%. Also, the EC50 in assay [3] is 834 nM.
The matching figures for `CC[C@H](C)[C@H](NC(=O)[C@H](C)NC(=O)[C@H](CC(=O)O)NC(=O)[C@H](CO)NC(=O)[C@@H](N)Cc1cnc[nH]1)C(=O)N[C@@H](Cc1ccccc1)C(=O)N[C@H](C(=O)N[C@@H](CC(=O)O)C(=O)N[C@@H](CO)C(=O)N[C@@H](Cc1ccc(O)cc1)C(=O)N[C@@H](CO)C(=O)N[C@@H](CCCNC(=N)N)C(=O)N[C@@H](Cc1ccc(O)cc1)C(=O)N[C@@H](CCCNC(=N)N)C(=O)N[C@@H](CCCCN)C(=O)N[C@@H](CCC(N)=O)C(=O)N[C@@H](CCSC)C(=O)N[C@@H](C)C(=O)N[C@H](C(=O)N[C@@H](CCCCN)C(=O)N[C@@H](CCCCN)C(=O)N[C@@H](Cc1ccc(O)cc1)C(=O)N[C@@H](CC(C)C)C(=O)N[C@@H](C)C(=O)N[C@@H](C)C(=O)N[C@H](C(=O)N[C@@H](CC(C)C)C(N)=O)C(C)C)C(C)C)[C@@H](C)O`: 9.1 nM, 105% and 20.8 nM.
The matching figures for `CC[C@H](C)[C@H](NC(=O)CNC(=O)[C@H](CCC(=O)O)NC(=O)[C@H](CO)NC(=O)[C@@H](N)Cc1cnc[nH]1)C(=O)N[C@@H](Cc1ccccc1)C(=O)N[C@H](C(=O)N[C@@H](CC(=O)O)C(=O)N[C@@H](CO)C(=O)N[C@@H](Cc1ccc(O)cc1)C(=O)N[C@@H](CO)C(=O)N[C@@H](CCCNC(=N)N)C(=O)N[C@@H](Cc1ccc(O)cc1)C(=O)N[C@@H](CCCNC(=N)N)C(=O)N[C@@H](CCCCN)C(=O)N[C@@H](CCC(N)=O)C(=O)N[C@@H](CCSC)C(=O)N[C@@H](C)C(=O)N[C@H](C(=O)N[C@@H](CCCCN)C(=O)N[C@@H](CCCCN)C(=O)N[C@@H](Cc1ccc(O)cc1)C(=O)N[C@@H](CC(C)C)C(=O)N[C@@H](C)C(=O)N[C@@H](C)C(=O)N[C@H](C(=O)N[C@@H](CC(C)C)C(N)=O)C(C)C)C(C)C)[C@@H](C)O`: 10.6 nM, 90.5% and 20.6 nM.
Taken in the same sequence, the figures for `CC[C@H](C)[C@H](NC(=O)CNC(=O)[C@H](CC(N)=O)NC(=O)[C@H](CO)NC(=O)[C@@H](N)Cc1cnc[nH]1)C(=O)N[C@@H](Cc1ccccc1)C(=O)N[C@H](C(=O)N[C@@H](CC(=O)O)C(=O)N[C@@H](CO)C(=O)N[C@@H](Cc1ccc(O)cc1)C(=O)N[C@@H](CO)C(=O)N[C@@H](CCCNC(=N)N)C(=O)N[C@@H](Cc1ccc(O)cc1)C(=O)N[C@@H](CCCNC(=N)N)C(=O)N[C@@H](CCCCN)C(=O)N[C@@H](CCC(N)=O)C(=O)N[C@@H](CCSC)C(=O)N[C@@H](C)C(=O)N[C@H](C(=O)N[C@@H](CCCCN)C(=O)N[C@@H](CCCCN)C(=O)N[C@@H](Cc1ccc(O)cc1)C(=O)N[C@@H](CC(C)C)C(=O)N[C@@H](C)C(=O)N[C@@H](C)C(=O)N[C@H](C(=O)N[C@@H](CC(C)C)C(N)=O)C(C)C)C(C)C)[C@@H](C)O` were 284 nM, 91.2% and 140 nM.
With `CC[C@H](C)[C@H](NC(=O)CNC(=O)[C@H](CC(=O)O)NC(=O)[C@H](C)NC(=O)[C@@H](N)Cc1cnc[nH]1)C(=O)N[C@@H](Cc1ccccc1)C(=O)N[C@H](C(=O)N[C@@H](CC(=O)O)C(=O)N[C@@H](CO)C(=O)N[C@@H](Cc1ccc(O)cc1)C(=O)N[C@@H](CO)C(=O)N[C@@H](CCCNC(=N)N)C(=O)N[C@@H](Cc1ccc(O)cc1)C(=O)N[C@@H](CCCNC(=N)N)C(=O)N[C@@H](CCCCN)C(=O)N[C@@H](CCC(N)=O)C(=O)N[C@@H](CCSC)C(=O)N[C@@H](C)C(=O)N[C@H](C(=O)N[C@@H](CCCCN)C(=O)N[C@@H](CCCCN)C(=O)N[C@@H](Cc1ccc(O)cc1)C(=O)N[C@@H](CC(C)C)C(=O)N[C@@H](C)C(=O)N[C@@H](C)C(=O)N[C@H](C(=O)N[C@@H](CC(C)C)C(N)=O)C(C)C)C(C)C)[C@@H](C)O`, the IC50 in assay [1] was found to be 5.1 nM. Further, the Emax in assay [2] was 98.1%. Also, the half-maximal effective concentration (EC50) in assay [3] turned out to be 6.8 nM.
